Our source for the yeast fitness values is the RNAGym collection of RNA variant scans (doi:10.1126/science.aae0568).

Variants at the floor of the assay were thinned out. Where only a bound is given, the exact number is not on record here.

Sequences and labels used below:
B1: tRNA (parent)
chain: GUUCCGUUGGCGUAAUGGUAACGCGUCUCCCUCCUAAGGAGAAGACUGCGGGUUCGAGUCCCGUACGGAACG

In the data set the parent is B1. The data set can be described thus: yeast fitness relative to wild type (ratio to wild type); higher = fitter; tRNA-Arg(CCU), competitive growth, 37 C, YPD. In short, it runs like this:
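Amplicons of the tRNA-Arg(CCU) gene were sequenced, 100-nucleotide paired-end, from the start population and from each end population of a pooled yeast competition. The competition, in six parallel replicates, lasted 24 hours in YPD at 37°C. Fitness relative to wild type was calculated from changes in genotype frequencies. Genotypes had to have ≥ 100 starting reads, and estimates < 0.5 were set to 0.5.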
As for C4U A21G C46A A70U, the yeast fitness amounted to 0.76. Under C4U A37U G52C A65C stands not above 0.5.

Turning to C4U C27U U32C, the yeast fitness was 0.615. Under C4U C11U U28A C29G G51A G56A G67C stands not above 0.5; under C4U A20C C34U C55U, 0.532; under C4U C24G U35C A57G, not above 0.5.

On to C4U A15U A42C U47A A65G, for which the yeast fitness is not above 0.5. As to C4U A20C C55G, the yeast fitness is not above 0.5.

Regarding C4U C11G C24A C29U, the yeast fitness is not above 0.5. Under C4U A37U C49U stands 0.563; under C4U C5U G9A G10A A15C C46A, 0.619; under C4U C22G C24U C62G, not above 0.5. The figure for C4U C24A A57G A70C is not above 0.5; for C4U A14C U59A C60U it is not above 0.5. With C4G U35G A70C, the yeast fitness amounted to 0.552. Under C4U C5A U13A C31U C34U C66U stands not above 0.5.

In the case of C4G U64A, the yeast fitness came out at 0.707. Under C4G U64G stands 0.671; under C4G U64C, 0.872.

Turning to C4U A65C A70G, the yeast fitness turned out to be 0.75. Under C4U C11G C55U G58A stands not above 0.5; under C4U C11A A37C C49U C60G A70C, not above 0.5; under C4U C5G C29G C31G A37C A57G C66A, not above 0.5.

For the variant C4U A42G A69C, the yeast fitness was 0.636. Under C4U A15G G23C A37U A65U stands 0.57. The figure for C4U C24A U47G is not above 0.5; for C4U C5G C29U A65G it is not above 0.5; for C4U C24U U28C C30A it is 0.636. In the case of C4U A36C A45C, the yeast fitness was not above 0.5.

On to C4U A45C C55U G68C, for which the yeast fitness was not above 0.5. The figure for C4U A36U G68A is not above 0.5.

For C4U A21U U35C G50C, the yeast fitness was not above 0.5. The figure for C4U C24U A36C G63C C66G is not above 0.5; for C4U C29G it is 0.608; for C4U A42C G51C A65G it is 0.508. The figure for C4U A15C G63C is 0.556; for C4U C11G C29A it is 0.597. The figure for C4U A70C is 0.989; for C4U A70U it is 1.02; for C4U A15C C27A C31U A43G C60A it is 0.526. Turning to C4U A14U A42G C46U, the yeast fitness was not above 0.5.

C4U C11G C22G C55G G63C: the yeast fitness was not above 0.5. The figure for C4U A14U A36U is 0.545; for C4U A14C C29U A65G it is 0.765; for C4U C29A G41A it is not above 0.5. The figure for C4U A14U C33U C49G C55A is not above 0.5. For C4U C24A C31A A40U A42C C49A, the yeast fitness was not above 0.5.

Take C4U A20C C29U: the yeast fitness was 0.715. Under C4U A20C A65C stands 0.719; under C4U C22U C31U A57U, not above 0.5. The figure for C4U C29A C61G A70U is 0.588; for C4U C22U C34A it is 0.548.

For the variant C4U C11U A45G, the yeast fitness stood at 0.687. Under C4U C11U A45C stands 0.7; under C4U A14C G68C, not above 0.5; under C4U C11G A45U C49U C61G, not above 0.5. The figure for C4U A45G G51A G67A is not above 0.5. Turning to C4G U53A G56A, the yeast fitness is not above 0.5.

For the variant C4U C27G A43U C55G, the yeast fitness is not above 0.5.

As to C4U C11G C29U G48A G52A, the yeast fitness is not above 0.5. On to C4U C5G U28C A65G, for which the yeast fitness came to 0.562. Under C4U A14U C33G A69U stands not above 0.5; under C4U A20G U28C C31U G50C C55G U59C C60U G67U, not above 0.5; under C4U A21U C66A, not above 0.5.

As for C4U C24U A43G G51C U54C, the yeast fitness is not above 0.5. Under C4U C24G C55G U64A stands not above 0.5; under C4U A21U U28C G52C A57C, not above 0.5. As for C4U C22A U35A C49G G63C, the yeast fitness was not above 0.5. The figure for C4U C5G C29U is 0.541; for C4U A15U U64C A65G it is not above 0.5. On to C4U A20C A40U C55G, for which the yeast fitness was 0.578.

Turning to C4U C11A C27A C62A, the yeast fitness is not above 0.5. Under C4U C22G C60G stands not above 0.5; under C4U A45U, 0.968; under C4U A43C G67A, 0.733. Turning to C4U A42C A45G C49U C66A, the yeast fitness is not above 0.5. For C4U A36U, the yeast fitness turned out to be 0.82. Under C4U A36G stands 1.02.

As to C4U A20C C24G G56A C62A, the yeast fitness is not above 0.5. With C4U A45C C60G A69G, the yeast fitness was not above 0.5. Under C4U C24G A57G stands not above 0.5; under C4U A20G A45U C61U C62G A69C, 0.602. The figure for C4G U53G C66A is not above 0.5; for C4U A15G C60G it is 0.537; for C4U C5A U13A C31U C34U it is 0.544.

With C4U A40U C66U, the yeast fitness is 0.762. The figure for C4U C5G is 0.95; for C4U C27G A45C C55U C66A it is not above 0.5; for C4U C22G G56A it is 0.76. On to C4U C11G C34U C55A A65U A70G, for which the yeast fitness was not above 0.5. As for C4U A15C A37G A40G G68U, the yeast fitness was not above 0.5.

For C4U A57C G58A, the yeast fitness amounted to 0.58. Under C4U A21C C24U G38A G63C stands not above 0.5; under C4U A14U C30A U54G A65C, 0.634. The figure for C4U C5U A37U C46U C61U C66U is not above 0.5; for C4U A42C A69U it is 0.633. Turning to C4U C11A A70G, the yeast fitness was not above 0.5. The figure for C4U C22U C31U is 0.645; for C4U A65G C66U it is 0.787.

On to C4U A14U A43U G68A, for which the yeast fitness is not above 0.5. The figure for C4U A15C G17A G18A A36C C55U C66A is not above 0.5; for C4U A43C G51A G68U it is 0.623; for C4U A20U C27G C30G A43G A65C G68C it is 0.639. The figure for C4U C11U A57G is 0.684; for C4U A15G A65U it is 0.69.

With C4U C11U G25C G41A A57C G58A, the yeast fitness was not above 0.5. Regarding C4U C5G C34U U54A G67U, the yeast fitness was not above 0.5. Under C4U C27G A45C G58A C62G stands not above 0.5; under C4U C11A A42G G48C G63U G67A, not above 0.5; under C4U C27G U53A, not above 0.5. The figure for C4U A20G C27A G52A is not above 0.5; for C4U C11A G39A G51A it is not above 0.5; for C4U A42G A65U it is 0.611. Under C4U A15U U53A C62A stands not above 0.5; under C4U A57U U59C, 0.54. On to C4U C11G C30G, for which the yeast fitness was not above 0.5. The figure for C4U A36C C49U G58A is 0.612; for C4U A36U G52A it is not above 0.5. The figure for C4U C5G U16C C24G A42C G56A is not above 0.5; for C4U A15G C22U it is 0.559. The figure for C4U A36G G44C A69U is 0.635; for C4U C5G G10A C24U A36C G56A it is 0.651. On to C4U C5A A36U G39C A65C, for which the yeast fitness was not above 0.5. C4U C22G U35C: the yeast fitness was found to be 0.641. The figure for C4U C22A C27U A69U is 0.512.

Take C4U C5A C60G: the yeast fitness was not above 0.5. Under C4G U35C G39A C62A stands 0.511. In the case of C4U A45U C66U, the yeast fitness was 0.656. Consider C4U A37C G50C, for which the yeast fitness is not above 0.5. The figure for C4U C11G C34U C60A is not above 0.5; for C4U A21C U59C it is not above 0.5; for C4U C24A C55A C62U A65C it is not above 0.5. The figure for C4U C24U A43G is 0.555. The figure for C4U C11A C46U is 0.661; for C4U A36U C55A it is 0.659. For C4G U54G C62A, the yeast fitness was determined as 0.579. The figure for C4U C11G C34U U53C is not above 0.5; for C4U C5U G18A G25A C33U G48A G52A A65C G68A it is not above 0.5; for C4U A45U A69C it is 0.79. The figure for C4U A45U A69U is 0.827; for C4U A20C C22U U47A C62U it is 0.753; for C4U C5A C46U it is 0.655. The figure for C4U C22G U54A is 0.558; for C4U C24G G50A it is not above 0.5; for C4U A20G A45U C61U C62G it is 0.53. For the variant C4U C5G C11A C66A, the yeast fitness was not above 0.5. The figure for C4U C5U G12A A21C C27U is not above 0.5.

With C4U C11G G18A G23C U47G G50A, the yeast fitness is not above 0.5. In the case of C4U A15G G23C A37U U47C A65U, the yeast fitness was not above 0.5. Under C4U C27U A57U stands 0.532; under C4U C5U G18A G25A C33U G48A G52A A69U, not above 0.5.

On to C4U A45G A57C, for which the yeast fitness was 0.585.

In the case of C4U C11A U26G G50C, the yeast fitness amounted to 0.536.

Consider C4U C27U C33A A45C U54A, for which the yeast fitness is not above 0.5. In the case of C4U A36G G44C C49U, the yeast fitness was 0.631.

Take C4U A20C: the yeast fitness was determined as 1.03.

C4U A40C: the yeast fitness stood at 0.835. The figure for C4U A40U is 0.898; for C4U A15U A45C it is 0.611. Under C4U A21G G52A stands not above 0.5. Under C4U C22U G25A C31U C60G A70G stands not above 0.5. Regarding C4U A21G U32A A40C C46A C62U G67A, the yeast fitness is not above 0.5. Take C4U C11A U28G C31U G51C: the yeast fitness was not above 0.5. Consider C4U C11A A37C A57G, for which the yeast fitness is not above 0.5.

As to C4U A14G C30G A36U, the yeast fitness is not above 0.5. Regarding C4U A21C A42G, the yeast fitness was not above 0.5.

On to C4U C11U G25C G41A G58C, for which the yeast fitness is not above 0.5.
